The values that follow come from ChEMBL document CHEMBL1134143, “Studies towards the next generation of antidepressants. Part 1: Indolylcyclohexylamines as potent serotonin reuptake inhibitors” (Bioorg Med Chem Lett, 2001).

The term inhibition denotes the relative decrease from the control value, in per cent. For orientation: pKi means the negative decadic logarithm of the Ki, by convention in mol/L. For orientation: Ki means the equilibrium dissociation constant of an inhibitor or competing ligand from its target.

Each structure is given as a SMILES string. pKi: −log10 of the molar value.

Experiment [1] addresses T1, 5-hydroxytryptamine receptor 1A (Homo sapiens) (UniProt P08908).
T1 sequence (whole entry): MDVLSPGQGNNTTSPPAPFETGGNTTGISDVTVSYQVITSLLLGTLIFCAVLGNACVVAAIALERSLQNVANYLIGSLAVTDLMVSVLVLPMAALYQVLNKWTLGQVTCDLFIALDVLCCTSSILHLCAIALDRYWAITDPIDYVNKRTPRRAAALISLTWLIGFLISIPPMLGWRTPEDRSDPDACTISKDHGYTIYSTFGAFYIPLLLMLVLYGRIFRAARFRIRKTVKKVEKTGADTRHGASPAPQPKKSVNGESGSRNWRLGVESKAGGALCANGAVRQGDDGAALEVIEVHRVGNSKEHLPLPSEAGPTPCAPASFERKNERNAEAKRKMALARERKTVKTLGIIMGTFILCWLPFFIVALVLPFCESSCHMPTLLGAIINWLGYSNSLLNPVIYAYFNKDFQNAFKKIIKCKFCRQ
Description: Binding affinity for 5-hydroxytryptamine 1A receptor was determined by incubating human 5-hydroxytryptamine 1A receptor transfected CHO cells with [3H]8-OH-DPAT. On the set-up: concentration or dose not given beside the values. The following applies: concentration not given here. Type of experiment: cell-based. The essentials: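 Displacement of [3H]-8-OH-DPAT binding in CHO cells transfected with human 5-HT1A receptors. Test compound at six concentrations, triplicate wells per experiment. IC50 converted to Ki (Cheng–Prusoff) and reported as the mean of 2–3 independent experiments.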

The target in experiment [2] is Sodium-dependent serotonin transporter (Rattus norvegicus, UniProt P31652). Description: In vitro for its binding affinity for serotonin transporter RB5-HT-T in rat cortical membranes. The format is cell membranes. Summed up: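 Serotonin transporter affinity (RB5-HT-T). Compound tested at six concentrations in triplicate. Ki calculated from IC50 by Cheng–Prusoff and given as the mean of 2–3 experiments.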
Sodium-dependent serotonin transporter, sequence (P31652 whole entry): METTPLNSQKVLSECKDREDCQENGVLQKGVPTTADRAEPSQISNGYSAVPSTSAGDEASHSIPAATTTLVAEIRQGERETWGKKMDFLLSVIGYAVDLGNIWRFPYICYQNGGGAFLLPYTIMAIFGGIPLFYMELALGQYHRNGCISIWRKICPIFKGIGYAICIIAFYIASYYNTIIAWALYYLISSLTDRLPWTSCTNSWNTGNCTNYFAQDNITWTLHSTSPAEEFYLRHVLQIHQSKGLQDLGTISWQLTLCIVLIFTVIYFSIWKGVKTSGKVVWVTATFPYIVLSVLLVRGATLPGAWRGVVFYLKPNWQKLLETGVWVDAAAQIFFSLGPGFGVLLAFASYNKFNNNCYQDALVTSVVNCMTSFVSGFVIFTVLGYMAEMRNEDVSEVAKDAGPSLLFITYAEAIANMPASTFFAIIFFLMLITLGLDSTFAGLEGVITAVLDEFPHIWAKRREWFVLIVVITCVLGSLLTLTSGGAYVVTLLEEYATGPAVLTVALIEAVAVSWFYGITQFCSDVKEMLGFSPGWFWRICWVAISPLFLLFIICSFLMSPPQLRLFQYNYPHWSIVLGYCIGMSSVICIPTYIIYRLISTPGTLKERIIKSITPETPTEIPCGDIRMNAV

In experiment [3] the target is Adrenergic receptor alpha-1 (Rattus norvegicus) (UniProt P15823+P23944+P43140). Description: In vitro inhibition of [3H]prazosin binding to rat Alpha-1 adrenergic receptors on cortical membranes at 1 uM. Type of experiment: cell membranes. The note with it: Membrane.
Experiment [4] has as its target T2, Adrenergic receptor alpha-1 (Rattus norvegicus, UniProt P15823+P23944+P43140).
T2 sequence (P15823 whole entry): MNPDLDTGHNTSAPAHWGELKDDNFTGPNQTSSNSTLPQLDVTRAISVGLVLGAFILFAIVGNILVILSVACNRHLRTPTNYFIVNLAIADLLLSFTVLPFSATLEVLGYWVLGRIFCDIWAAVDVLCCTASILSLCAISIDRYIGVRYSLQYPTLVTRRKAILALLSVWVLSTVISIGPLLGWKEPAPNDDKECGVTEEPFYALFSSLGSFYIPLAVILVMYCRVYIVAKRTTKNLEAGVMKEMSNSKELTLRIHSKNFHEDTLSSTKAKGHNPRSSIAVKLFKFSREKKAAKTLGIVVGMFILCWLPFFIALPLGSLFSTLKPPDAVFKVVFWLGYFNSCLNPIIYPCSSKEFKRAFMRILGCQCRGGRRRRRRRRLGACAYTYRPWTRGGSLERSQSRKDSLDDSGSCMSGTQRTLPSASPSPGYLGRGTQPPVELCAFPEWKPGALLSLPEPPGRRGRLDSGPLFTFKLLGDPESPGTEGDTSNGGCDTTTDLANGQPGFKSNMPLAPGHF
T2 sequence (P23944 whole entry): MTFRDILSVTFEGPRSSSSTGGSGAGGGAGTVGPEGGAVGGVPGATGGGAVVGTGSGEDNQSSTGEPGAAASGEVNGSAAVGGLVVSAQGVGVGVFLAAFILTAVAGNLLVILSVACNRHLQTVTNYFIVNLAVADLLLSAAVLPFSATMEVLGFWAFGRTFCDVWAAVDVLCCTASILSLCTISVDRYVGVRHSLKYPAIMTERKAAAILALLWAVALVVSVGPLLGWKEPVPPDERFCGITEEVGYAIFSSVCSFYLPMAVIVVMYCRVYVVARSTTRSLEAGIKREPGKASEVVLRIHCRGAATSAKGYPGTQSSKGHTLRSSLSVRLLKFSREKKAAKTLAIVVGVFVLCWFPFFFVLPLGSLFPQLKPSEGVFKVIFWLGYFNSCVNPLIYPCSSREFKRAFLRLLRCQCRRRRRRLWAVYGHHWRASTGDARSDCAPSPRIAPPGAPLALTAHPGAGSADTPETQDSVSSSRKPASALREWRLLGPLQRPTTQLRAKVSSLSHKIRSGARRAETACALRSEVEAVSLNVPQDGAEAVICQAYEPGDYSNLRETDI
T2 sequence (P43140 whole entry): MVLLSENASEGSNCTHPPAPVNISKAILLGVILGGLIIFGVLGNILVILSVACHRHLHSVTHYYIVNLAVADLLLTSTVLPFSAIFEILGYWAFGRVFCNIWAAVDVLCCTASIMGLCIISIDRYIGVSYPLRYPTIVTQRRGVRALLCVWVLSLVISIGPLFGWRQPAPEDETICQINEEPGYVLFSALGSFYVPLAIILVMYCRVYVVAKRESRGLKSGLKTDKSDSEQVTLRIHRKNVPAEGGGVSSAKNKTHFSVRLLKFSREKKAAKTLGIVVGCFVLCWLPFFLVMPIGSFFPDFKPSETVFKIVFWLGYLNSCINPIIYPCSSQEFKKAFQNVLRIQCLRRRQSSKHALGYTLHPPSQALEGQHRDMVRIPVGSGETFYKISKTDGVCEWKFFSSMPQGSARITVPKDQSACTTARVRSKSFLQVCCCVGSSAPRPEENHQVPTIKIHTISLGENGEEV
The experiment is described as follows: Binding affinity at Alpha-1 adrenergic receptors on rat cortical membranes by [3H]prazosin displacement. Summed up:
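Rat cortical membranes incubated with [3H]-prazosin and test compound. Six concentrations per experiment, each run in triplicate; Ki derived from IC50 by the Cheng–Prusoff method and given as the mean of 2–3 experiments.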

Regarding `Fc1ccc2[nH]cc([C@H]3CC[C@H](NCc4ccccc4)CC3)c2c1`, the inhibition in experiment [1] worked out at 11%; in experiment [3] it was 8%. Also, the negative-log Ki (pKi) in experiment [2] was 7.80.

`COc1cccc2c1CCN([C@H]1CC[C@H](c3c[nH]c4ccc(C#N)cc43)CC1)C2`: the inhibition in experiment [1] was 47%. Also, in experiment [2], the negative-log Ki (pKi) is 7.92.

Consider `N#Cc1ccc2[nH]cc([C@H]3CC[C@H](N4CCCCC4)CC3)c2c1`, for which the inhibition worked out at 0% in experiment [1] and 14% in experiment [3]. In experiment [2], this compound had a pKi of 6.82.

`COc1ccc2c(c1)CCN(CCCc1c[nH]c3ccc(F)cc13)C2` registered a Ki in experiment [4] of 0.058 µM.

Take `COc1cccc2c1CN([C@H]1CC[C@H](c3c[nH]c4ccc(C#N)cc43)CC1)CC2`: the inhibition in experiment [1] is 46%. Also, the pKi in experiment [2] is 8.12.

Compound `Fc1ccc2[nH]cc(CCCN3CCc4ccccc4C3)c2c1` yielded an inhibition in experiment [1] of 48%.

`COc1cccc2c1CN([C@H]1CC[C@@H](c3c[nH]c4ccc(C#N)cc43)CC1)CC2`: the inhibition in experiment [1] amounted to 14%. The pKi in experiment [2] is 9.00.

Turning to `COc1ccc2c(c1)CN([C@H]1CC[C@@H](c3c[nH]c4ccc(C#N)cc43)CC1)CC2`, the values for the inhibition in experiment [1] and in experiment [3] were 26% and 11%, respectively. The pKi in experiment [2] was 9.10.

Regarding `c1ccc(CN[C@H]2CC[C@@H](c3c[nH]c4ccccc43)CC2)cc1`, the inhibition was determined as 0% in experiment [1] and 21% in experiment [3]. The compound further had a pKi in experiment [2] of 6.07.

As for `COc1cccc2c1CCN([C@H]1CC[C@@H](c3c[nH]c4ccc(C#N)cc43)CC1)C2`, the inhibition in experiment [1] amounted to 7%. For the same compound, the negative logarithm of the Ki (pKi) in experiment [2] is 9.21.

Take `N#Cc1ccc2[nH]cc([C@H]3CC[C@@H](NCCc4ccccc4)CC3)c2c1`: the inhibition is 0% in experiment [1] and 40% in experiment [3]. The negative-log Ki (pKi) in experiment [2] is 8.12.

Regarding `N#Cc1ccc2[nH]cc(C3=CCC(N4CCCCC4)CC3)c2c1` (configuration not stated), the inhibition in experiment [1] came out at 0%; in experiment [3], 10%. The compound also gave a pKi in experiment [2] of 6.75.

As for `N#Cc1ccc2[nH]cc([C@H]3CC[C@@H](NCc4ccccc4)CC3)c2c1`, the figures for the inhibition in experiment [1] and in experiment [3] were 15% and 17%, respectively. In experiment [2], this compound gave a pKi of 8.12.

Turning to `COc1ccc2c(c1)CN([C@H]1CC[C@H](c3c[nH]c4ccc(C#N)cc43)CC1)CC2`, the Ki in experiment [4] stood at 0.113 µM. The compound also showed an inhibition in experiment [1] of 48%. This compound had a pKi in experiment [2] of 7.92.

On to `N#Cc1ccc2[nH]cc([C@H]3CC[C@H](NCCc4ccccc4)CC3)c2c1`, for which the inhibition in experiment [1] was found to be 0%; in experiment [3], 56%. In addition, the negative logarithm of the Ki (pKi) in experiment [2] was 8.70.

Regarding `Fc1ccc2[nH]cc([C@H]3CC[C@@H](NCc4ccccc4)CC3)c2c1`, the inhibition amounted to 3% in experiment [1] and 9% in experiment [3]. The pKi in experiment [2] is 7.68.

Turning to `N#Cc1ccc2[nH]cc([C@H]3CC[C@@H](N4CCCCC4)CC3)c2c1`, the values for the inhibition in experiment [1] and in experiment [3] were 0% and 3%, respectively. In experiment [2], the negative-log Ki (pKi) is 7.66.

Turning to `N#Cc1ccc2[nH]cc([C@H]3CC[C@@H](N4CCc5ccccc5C4)CC3)c2c1`, the inhibition constant Ki in experiment [4] is 0.337 µM. The same compound had an inhibition in experiment [1] of 0%. In experiment [2], this compound showed a pKi of 8.91.

With `N#Cc1ccc2[nH]cc(C3=CCC(NCCc4ccccc4)CC3)c2c1` (configuration not stated), the inhibition was determined as 41% in experiment [1] and 32% in experiment [3]. The compound also showed a pKi in experiment [2] of 8.81.

On to `N#Cc1ccc2[nH]cc([C@H]3CC[C@H](NCc4ccccc4)CC3)c2c1`, for which the inhibition amounted to 37% in experiment [1] and 28% in experiment [3]. The same compound gave a pKi in experiment [2] of 7.60.

With `COc1ccc2c(c1)CCN([C@H]1CC[C@H](c3c[nH]c4ccc(C#N)cc43)CC1)C2`, the inhibitory constant (Ki) in experiment [4] stood at 0.228 µM. Further, the inhibition in experiment [1] is 74%. Further, in experiment [2], the pKi was 8.10.

Take `COc1ccc2c(c1)CCN([C@H]1CC[C@@H](c3c[nH]c4ccc(C#N)cc43)CC1)C2`: the inhibition in experiment [1] was 21%; in experiment [3] it was 11%. The compound further showed a pKi in experiment [2] of 10.00.

In the case of `N#Cc1ccc2[nH]cc([C@H]3CC[C@H](N4CCc5ccccc5C4)CC3)c2c1`, the inhibition constant Ki in experiment [4] came to 0.088 µM. The compound also gave an inhibition in experiment [1] of 10%. Besides, the negative logarithm of the Ki (pKi) in experiment [2] is 8.00.

For the compound `N#Cc1ccc2[nH]cc(C3=CCC(NCc4ccccc4)CC3)c2c1` (configuration not stated), the inhibition was 87% in experiment [1] and 27% in experiment [3]. For the same compound, the pKi in experiment [2] is 8.50.

In the case of `c1ccc(CN[C@H]2CC[C@H](c3c[nH]c4ccccc43)CC2)cc1`, the inhibition in experiment [1] turned out to be 32%; in experiment [3] it was 64%. Also, in experiment [2], the negative logarithm of the Ki (pKi) was 6.97.
